Test results: ChEMBL document CHEMBL1156246 (J Med Chem, 2009)
The source made the active and inactive calls. The calls are words filed in the database; no cut-off is given here.

Experiments:
Mus musculus [1] = assay: Anticonvulsant activity in ip dosed albino mouse assessed as protection against subcutaneous metrazole-induced seizures; type: functional, organism-based
In short: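 Male albino Carworth Farms No. 1 mice, dosed intraperitoneally; subcutaneous metrazol seizure model run by previously reported methods under the NIH Anticonvulsant Screening Program; protection against seizures scored.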

Mus musculus [2] = assay: Neurotoxicity in ip dosed albino mouse assessed as time of peak effect by rotarod test; type: toxicity, organism-based; settings: in vivo
[3] = molecular target: Dihydropyrimidinase-related protein 2 (Mus musculus) (UniProt O08553); assay: Binding affinity to CRMP2 in ICR mouse brain […] at 5 uM by Western blot analysis in presence of rhodamine-containing 4-(3-azidopropylcarbamoyl)-2-(3,6-bis(dimethylamino)xanthylium-9-yl)benzoate; type: tissue-based
[4] = molecular target: Dihydropyrimidinase-related protein 2 (Mus musculus) (UniProt O08553); assay: Binding affinity to CRMP2 in ICR mouse brain […] at 5 uM by in-gel tryptic digestion analysis in presence of rhodamine-containing 4-(3-azidopropylcarbamoyl)-2-(3,6-bis(dimethylamino)xanthylium-9-yl)benzoate; type: tissue-based
In short: (§1)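 Brain soluble fraction from male 2-month ICR mice was Dounce-homogenized in 50 mM HEPES pH 7.4 and spun at 1200 × g then 100,000 × g at 4 °C. The fraction was exchanged into HEPES pH 8.0 at 2.0 mg/mL, treated with agent (5 μM, 30 min, room temperature), then clicked to rhodamine-azide (50 μM) with TCEP 1 mM, TBTA 200 μM and CuSO4 1 mM for 1 h. After SDS-PAGE, the ~62 kDa band was trypsin-digested, iTRAQ-labelled and analysed by LC-MS/MS.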

[5] = Neurotoxicity in ip dosed albino mouse by rotarod test; type: toxicity, organism-based; settings: in vivo
Mus musculus [6] = assay: Anticonvulsant activity against maximal electroshock-induced seizures in ip dosed albino mouse assessed as time of peak effect; type: functional
Mus musculus [7] = assay: Anticonvulsant activity against 6 Hz electric shock-induced seizures in ip dosed albino mouse assessed as time of peak effect; type: functional
Rattus norvegicus [8] = assay: Anticonvulsant activity in po dosed Sprague-Dawley rat assessed as protection against maximal electroshock-induced seizures; type: functional
In short: (§2)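 Male rodents screened through the NIH Anticonvulsant Screening Program: albino Carworth Farms No. 1 mice given compound ip, albino Sprague-Dawley rats given compound po. Maximal electroshock test: tonic hindlimb seizures were induced by corneal electrical stimulation. ED50 is given in mg/kg.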

Mus musculus [9] = assay: Protective index, ratio of TD50 for ip dosed albino mouse to ED50 for protection against maximal electroshock-induced seizures in ip dosed albino mouse; type: functional
Rattus norvegicus [10] = assay: Anticonvulsant activity in po dosed Sprague-Dawley rat assessed as protection against subcutaneous metrazole-induced seizures; type: functional, organism-based
In short: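 Male albino Sprague-Dawley rats, oral dosing; subcutaneous metrazol seizure test by previously reported methods within the NIH Anticonvulsant Screening Program.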

[11] = molecular target: Dihydropyrimidinase-related protein 2 (Mus musculus) (UniProt O08553); assay: Binding affinity to CRMP2 in ICR mouse brain […] at 5 uM by mass spectrometry in presence of rhodamine-containing 4-(3-azidopropylcarbamoyl)-2-(3,6-bis(dimethylamino)xanthylium-9-yl)benzoate; type: tissue-based; in short: as §1
[12] = Neurotoxicity in po dosed Sprague-Dawley rat by rotarod test; type: toxicity, organism-based; settings: in vivo
Mus musculus [13] = assay: Anticonvulsant activity in ip dosed albino mouse assessed as protection against 6 Hz electric shock-induced seizures; type: functional
In short: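 6 Hz psychomotor seizure test in mice dosed ip, with stimulation at 32 mA.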

Mus musculus [14] = assay: Anticonvulsant activity in ip dosed albino mouse assessed as protection against maximal electroshock-induced seizures; type: functional; in short: as §2
Rattus norvegicus [15] = assay: Anticonvulsant activity against maximal electroshock-induced seizures in po dosed Sprague-Dawley rat assessed as time of peak effect; type: functional
[16] = molecular target: Dihydropyrimidinase-related protein 2 (Mus musculus) (UniProt O08553); assay: Binding affinity to CRMP2 in ICR mouse brain […] at 5 uM by Western blot analysis in presence of rhodamine-containing 4-(3,6,9,12-tetraoxapentadec-14-ynylcarbamoyl)-2-(3,6-bis(dimethylamino)xanthylium-9-yl)benzoate; type: tissue-based
In short: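 Soluble brain proteome from male 2-month ICR mice was Dounce-homogenized in 50 mM HEPES pH 7.4. It was spun at 1200 × g for 12 min, then at 100,000 × g for 1 h at 4 °C, and exchanged into pH 8.0 HEPES. Aliquots (2.0 mg/mL protein) got 5 μM agent for 30 min at RT. Click reaction used rhodamine-alkyne 50 μM, TCEP 1 mM, TBTA 200 μM, CuSO4 1 mM, 1 h RT. Read-out: SDS-PAGE, in-gel fluorescence (ex 555/em 580 nm).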

Rattus norvegicus [17] = assay: Toxicity in Sprague-Dawley rat assessed as occurrence of ataxia at 300 mg/kg, po; type: organism-based; set-up: dose 300 mg/kg, route oral; settings: in vivo
Rattus norvegicus [18] = assay: Protective index, ratio of TD50 for po dosed Sprague-Dawley rat to ED50 for protection against maximal electroshock-induced seizures in po dosed Sprague-Dawley rat; type: functional
Rattus norvegicus [19] = assay: Neurotoxicity in po dosed Sprague-Dawley rat assessed as time of peak effect by rotarod test; type: toxicity, organism-based; settings: in vivo

SMILES	Activity (Mus musculus [1])	Time (Mus musculus [2])	Activity [3]	Activity [4]	TD50 [5]	Time (Mus musculus [6])	Time (Mus musculus [7])	ED50 (Rattus norvegicus [8])	Ratio TD50/ED50 (Mus musculus [9])	Activity (Rattus norvegicus [10])	Activity [11]	TD50 [12]	ED50 (Mus musculus [13])	ED50 (Mus musculus [14])	Time (Rattus norvegicus [15])	Activity [16]	Activity (Rattus norvegicus [17])	Ratio TD50/ED50 (Rattus norvegicus [18])	Time (Rattus norvegicus [19])
C#CCOC[C@@H](NC(C)=O)C(=O)NCc1ccc(N=C=S)cc1	inactive	0.25 h	Active	Active	110 mg/kg	1 h	0.5 h	> 30 mg/kg	2.4	inactive	Active	> 30 mg/kg	53 mg/kg	45 mg/kg					
C#Cc1ccc(CNC(=O)[C@H](COC)NC(C)=O)cc1	inactive	0.5 h			300 mg/kg	0.5 h				inactive				> 300 mg/kg					
C#CCOC[C@H](NC(C)=O)C(=O)NCc1ccc(N=C=S)cc1	inactive		Active	Active	> 300 mg/kg					inactive	Active			> 300 mg/kg					
CC(=O)N[C@@H](COCCN=C=S)C(=O)NCc1ccccc1	inactive	0.5 h			30 mg/kg	0.5 h		< 30 mg/kg		inactive				> 300 mg/kg	4 h				
CC(=O)N[C@H](COCCN=[N+]=[N-])C(=O)NCc1ccc(N=C=S)cc1	inactive	0.5 h			100 mg/kg	4 h				inactive				100 mg/kg		Active			
O=C1NC(=O)C(c2ccccc2)(c2ccccc2)N1 [PHENYTOIN]	inactive	2 h				2 h		> 30 mg/kg		inactive					4 h		Non-toxic		
CC(=O)N[C@H](COCCN=[N+]=[N-])C(=O)NCc1ccccc1	inactive	4 h			100 mg/kg	4 h	0.5 h	> 40 mg/kg		inactive		> 30 mg/kg	44 mg/kg	100 mg/kg	0.25 h				
CC(=O)N[C@@H](COCCN=[N+]=[N-])C(=O)NCc1ccccc1	inactive				> 300 mg/kg					inactive				> 300 mg/kg					
C#CCOC[C@@H](NC(C)=O)C(=O)NCc1ccccc1	inactive	0.25 h			59 mg/kg	0.25 h	0.5 h	7.9 mg/kg	3.7	inactive		> 500 mg/kg	29 mg/kg	16 mg/kg	0.5 h			>63	
CC(=O)N[C@H](COCCN=C=S)C(=O)NCc1ccccc1	inactive				30 mg/kg	0.5 h		< 30 mg/kg		inactive		> 30 mg/kg		> 300 mg/kg	4 h				4 h
COC[C@@H](NC(C)=O)C(=O)NCc1ccccc1 [LACOSAMIDE]	inactive	0.25 h				0.5 h		4.2 mg/kg		inactive		> 250 mg/kg	10 mg/kg		0.5 h				0.5 h
CC(=O)N[C@@H](CO)C(=O)NCc1ccc(N=C=S)cc1	inactive				30 mg/kg			180 mg/kg		inactive		> 30 mg/kg		100 mg/kg					
CCC1(c2ccccc2)C(=O)NC(=O)NC1=O [PHENOBARBITAL]	inactive	0.5 h				1 h		9.1 mg/kg		inactive				22 mg/kg	5 h				0.5 h
C#Cc1ccc(CNC(=O)[C@H](COCCN=C=S)NC(C)=O)cc1	inactive		inactive							inactive									
C#CCOC[C@H](NC(C)=O)C(=O)NCc1ccccc1	inactive				> 300 mg/kg			30 mg/kg		inactive		> 30 mg/kg	> 30 mg/kg	> 300 mg/kg					
CC(=O)N[C@@H](COCCN=[N+]=[N-])C(=O)NCc1ccc(N=C=S)cc1	inactive				300 mg/kg	0.25 h				inactive				100 mg/kg		Active			
C#Cc1ccc(CNC(=O)[C@@H](COCCN=C=S)NC(C)=O)cc1	inactive		inactive							inactive									
CCCC(CCC)C(=O)[O-].[Na+] [VALPROATE SODIUM]	inactive	0.25 h				0.25 h				inactive				270 mg/kg	0.5 h				0.5 h
CC(=O)N[C@H](CO)C(=O)NCc1ccc(N=C=S)cc1	inactive	0.25 h			47 mg/kg	0.5 h		4.2 mg/kg	2	inactive		> 250 mg/kg		24 mg/kg	4 h			>59	
C#Cc1ccc(CNC(=O)[C@@H](COC)NC(C)=O)cc1	inactive	0.5 h			10 mg/kg	0.5 h				inactive		< 30 mg/kg		3 mg/kg					0.5 h
